In the library only some 2% were active in any assay of this set; here they are far more common.
Insulin prom inh – TRM-6 insulin promoter activity inhibition. TRM-6 cells (human fetal islet line), insulin promoter-eGFP reporter, imaging; reporter expression induced with tamoxifen. inhibition, % at 2 µM. hit rate 0.9% among 130,000. AID 1273;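 active means inhibition above the mean plus 3 SD, with well images judged a real hit on visual review, cut at about 60% in these data, passing the limit was not always enough; inconclusive means inhibition over the cutoff but images rejected on review; inactive means inhibition not above the cutoff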
Dynein cargo inh – dynein cargo transport inhibition. hit rate 0.47% among 220,000. z-score, hits read low. 3617.4 mouse cells, GR-EGFP nuclear translocation imaging; test concentration mostly 20 µM; stimulated with dexamethasone, 1 µM; hits give low values;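 active means plate z-score of nuclear minus cytoplasmic receptor signal below a set negative limit, without overly bright fluorescence or cell loss, cut at about -3.5 in these data, passing the limit was not always enough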;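 further: z-score of nuclear minus cytoplasmic ring GR-EGFP intensity difference per well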
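Schedule: 48 h induction, then 1 h compound, then 30 min agonist, 37 °C. Buffer or medium: tetracycline-free induction medium containing charcoal-stripped FBS. Reagent: 1.0 µM final dexamethasone stimulus. Evaluation: nuclear versus cytoplasmic GR-EGFP signal, averaged per well. Signal: high-content fluorescence imaging after fixation.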
Autophagy mod – modulators of autophagy. MEF GFP-LC3 puncta imaging; test concentration mostly 10 µM. calls only at 10 µM (by protocol). hit rate 0.98% among 190,000. AID 463193;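 active means percentage of spot-positive cells more than 3 SD above its plate mean, without a fluorescence outlier flag or 80% toxicity; inconclusive means no clear call, values can overlap the other calls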;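 further: spot-positive cell cutoff set from DMSO-treated cells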
Ins promoter up – MIN6 insulin promoter up-regulation. MIN6 insulin promoter-GFP reporter, high-content imaging; hits give high values. z-score at 5 µM. hit rate 0.3% among 190,000. AID 1625;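 active means z-score above 3 at 5 µM with at least 500 cells counted in the well; inconclusive means wells under 500 cells, flagged as cytotoxic or low count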
Dynein confirm – dynein cargo transport inhibition, confirmation | 3617.4 GR-EGFP nuclear translocation imaging, dexamethasone-induced | AID 463116 | calls only at 20 µM | shares compounds with Dynein cargo inh | hit rate 69% among 1,000;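 active means inhibition of receptor movement into the nucleus at or above a set limit in both runs, with normal cell brightness and cell count; inconclusive means limit reached in only one run, brightness and count normal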;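 further: dexamethasone at 1 µM final in well for 30 min; nuclear minus cytoplasmic GR-EGFP mean intensity difference in channel 2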
* marks the source's active call; other numbers are inactive results; i = inactive; ? = inconclusive; / = no result given; + = active, no number.

SMILES	Insulin prom inh	Dynein cargo inh	Autophagy mod	Ins promoter up	others
C=C1C(=O)O[C@H]2[C@H]1[C@H](OC(=O)CC(=O)O[C@@H]1C[C@@H](C)[C@@H]3C=CC(=O)[C@@]3(C)[C@H]3OC(=O)C(=C)[C@H]13)C[C@@H](C)[C@H]1C=CC(=O)[C@]12C	/	-3.3	/	/
O=C(Nc1ccc(F)cc1)OC1CN2CCC1CC2 (stereo not drawn)	/	-0.24	/	0.26
C[C@H]1CCC/C=C/C2C[C@H](O)CC2[C@H](O)/C=C/C(=O)O1 (stereo partly drawn)	-305	0.44	+	/
O=C1NC(=O)N(Cc2ccco2)C(=O)/C1=C/C=C/c1ccco1	/	-3.8*	/	-0.04	Dynein confirm=?
CC(=O)N1CCC(N2CCCC(C(=O)c3cccc(Cl)c3)C2)CC1 (stereo not drawn)	17	1.6	i	-0.53
Cc1cc(NC(=O)CCl)no1	7	-1.4	i	-0.94
COc1ccc(N=Cc2c(O)n(-c3ccc(C)cc3)c(=O)[nH]c2=O)cc1	83*	1.4	i	0.24
COc1cc(CN2CCN(c3cc(C)ccc3C)CC2)ccc1O	-48	-0.23	+	-8.1
COCCN1C(=O)NC(=O)/C(=C\c2ccc(Br)cc2)C1=O	28	-0.25	i	0.79
CNC(=O)OCc1n(C)cc[n+]1C	42	2.2	i	0.12
CN1CSC(=S)N(C)C1	68*	-1	i	-0.19
CC(=O)Nc1nnc(CCN(CCc2nnc(NC(C)=O)s2)[N+](=O)[O-])s1	/	1.7	/	1.2
CC1CN(c2ccc([N+](=O)[O-])c(N3CCCCC3)c2)CCN1 (stereo not drawn)	/	0.67	/	0.48
c1cc2n(c1)-c1c(ccc3c1OCO3)CNC2c1ccc2c(c1)OCO2 (stereo not drawn)	/	-0.0082	i	0.12
C=C1C(=O)O[C@@H]2C[C@@H](C)[C@@H]3C4OC4C(=O)[C@@]3(C)[C@@H](O)[C@H]12 (stereo partly drawn)	/	-3.8*	/	/
O=C(CN1CCOCC1)c1ccc2cc[nH]c2c1	/	-0.2	/	0.9
CN(C)c1cccc2c(C#N)ccc(N(C)C)c12	87*	0.74	i	0.68
Cc1ccc2c(c1)C1CN(C)CCC1N2C(=O)c1cn(-c2ccccc2)nc1-c1ccccc1 (stereo not drawn)	-150	0.11	+	0.27
CN1CCN(c2ccc(S(C)(=O)=O)cc2[N+](=O)[O-])CC1	24	0.27	i	0.54
CN1/C(=C\C=C\C2=[N+](C)c3ccc4ccccc4c3C2(C)C)C(C)(C)c2ccccc21	-151	-1.6	+	?
N#CC(C#N)=Cc1ccc(C=C(C#N)C#N)cc1	/	-4.3*	/	-0.23	Dynein confirm=?
Cc1ccc(N2C(=O)NC(=O)/C(=C\C=C\c3ccco3)C2=O)cc1	/	-5.1*	/	0.18	Dynein confirm=+
COc1cccc(C2CC3C(=O)C=CC2N3Cc2ccccc2)c1 (stereo not drawn)	3	-3.8*	i	-0.72	Dynein confirm=+
CC1CCC/C=C/C2CC(O)CC2C(O)/C=C/C(=O)O1 (stereo not drawn)	-228	0.33	i	?
Cc1nn(Cc2ccccc2)c(Cl)c1C(=O)NC1CCCc2ccccc21 (stereo not drawn)	-32	0.082	+	0.7
SMILES	Insulin prom inh	Dynein cargo inh	Autophagy mod	Ins promoter up	others
O=C(c1cc2cc3ccc(Cl)cc3nc2o1)N1CCC2(CC1)OCCO2	84*	-0.69	i	-0.1
COc1ccc(C2NCc3ccc4c(c3-n3cccc32)OCO4)cc1O (stereo not drawn)	-49	-0.56	+	-1.8
C=CCN1C(=O)NC(=O)/C(=C/C=C/c2ccccc2)C1=O	/	-4.9*	i	/	Dynein confirm=+
COc1ccc(C2c3c(nc(C)[nH]c3=O)Oc3c2c(=O)oc2ccccc32)cc1 (stereo not drawn)	/	0.11	/	-0.07
COc1ccc2nc(NC3=NCCN3)sc2c1	-11	-0.56	i	0.08
O=C(O)c1sc2cc(Cl)ccc2c1Cl	/	1	/	-0.45
CN(C)c1ccc(/C=C/C=C2/C(=O)NC(=O)N(c3ccccc3)C2=O)cc1	/	-0.27	i	/
CNc1cc(Cl)c2nonc2c1[N+](=O)[O-]	/	-7*	i	-0.63	Dynein confirm=?
CCOc1ccc(-n2c(O)c(N=Nc3ccc([N+](=O)[O-])cc3)c(=O)[nH]c2=O)cc1	-11	-0.22	i	-0.2
CCN1C(=O)/C(=C\c2ccc([N+](=O)[O-])s2)C(=O)NC1=S	-60	-4.7*	i	/
Cc1nn(Cc2ccccc2)c(C)c1C=C1C(=O)NC(=S)NC1=O	-5	-4.7*	i	0.02	Dynein confirm=i
CNC(=O)c1cccn(Cc2cccc(C(F)(F)F)c2)c1=O	/	-0.8	i	0.66
C=C1C(=O)O[C@@H]2C[C@@H](C)[C@@H]3C=CC(=O)[C@@]3(C)[C@@H](OC(=O)CC(=O)O[C@H]3[C@@H]4C(=C)C(=O)O[C@@H]4C[C@@H](C)[C@@H]4C=CC(=O)[C@]43C)[C@H]12	/	-4*	/	/
CN1CCC2(O)OCCCC2C1 (stereo not drawn)	/	-0.35	/	-0.16
CCC1(C(=O)c2ccc(C)cc2)C2c3ccccc3OC(=O)C21C(=O)O (stereo not drawn)	/	0.3	/	0.63
O=C1/C(=C/c2cc3c(cc2Cl)OCO3)N2CCC1CC2	-25	-1.8	i	-0.09
COc1ccc(Oc2cc(NC(=O)c3nn(C)cc3[N+](=O)[O-])cc([N+](=O)[O-])c2)cc1	-35	-4*	+	-0.81	Dynein confirm=+
COc1ccc(-n2c(O)c(C=NCCN(C)C)c(=O)[nH]c2=O)cc1	/	-0.18	/	0.6
Cc1cc([N+](=O)[O-])c(Cl)cc1NC(=O)C(C)C	11	0.99	i	0.23
CCCCNC(=O)NC(C(N)=O)P(=O)(OCC)OCC (stereo not drawn)	/	-0.56	/	0.61
O=C(C1CC(=O)N(C2CCCCCCC2)C1)N1CCC2(CC1)OCCO2 (stereo not drawn)	74*	0.89	i	-0.39
Cc1cc2ccccc2c(=O)n1CC(=O)NCC(=O)N1CCC2(CC1)OCCO2	7	0.011	+	0.13
COc1ccc(OC)c(N2C(=O)NC(=O)/C(=C/c3ccc([N+](=O)[O-])s3)C2=O)c1	/	-5.3*	i	/	Dynein confirm=+
Cc1nn(Cc2ccccc2)c(Cl)c1C(=O)Nc1ccc(OC(F)(F)F)cc1	-112	2.2	i	-0.94
C=C1C[C@@H]2[C@H](CC[C@]3(C)C(=O)CC[C@@H]23)[C@@]2(C)C=CC(=O)C=C12	/	/	/	0.12
COC(=O)c1c(C)[nH]c(C(=O)C(C)[N+]23CCN(CC2)CC3)c1C (stereo not drawn)	/	-1.4	i	-0.44
Cc1cc(N2CCOCC2)ccc1/C=C1\C(=O)NC(=O)N(c2ccccc2)C1=O	19	-0.57	i	0.58
Cc1cccc(N2C(=O)NC(=O)/C(=C\C=C\c3ccco3)C2=O)c1	/	-5*	/	0.28	Dynein confirm=+
O=c1[nH]c(=O)n(CCc2ccccc2)c(O)c1C=NC1CC1	/	0.52	/	0.07
